E-selectin induc – induces E-selectin expression in human endothelial cells; HUVEC E-selectin immunofluorescence imaging; normalized: neutral wells 0, TNF-alpha wells 100; 260,000 compounds, 0.37% hits; activation, % at 7.58 µM; P16581;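 active = mean E-selectin-positive cell signal at least 10% of the positive control, reached in at least 60% of replicates, without over 20% cell loss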
Target sequence (P16581 whole entry, looked up): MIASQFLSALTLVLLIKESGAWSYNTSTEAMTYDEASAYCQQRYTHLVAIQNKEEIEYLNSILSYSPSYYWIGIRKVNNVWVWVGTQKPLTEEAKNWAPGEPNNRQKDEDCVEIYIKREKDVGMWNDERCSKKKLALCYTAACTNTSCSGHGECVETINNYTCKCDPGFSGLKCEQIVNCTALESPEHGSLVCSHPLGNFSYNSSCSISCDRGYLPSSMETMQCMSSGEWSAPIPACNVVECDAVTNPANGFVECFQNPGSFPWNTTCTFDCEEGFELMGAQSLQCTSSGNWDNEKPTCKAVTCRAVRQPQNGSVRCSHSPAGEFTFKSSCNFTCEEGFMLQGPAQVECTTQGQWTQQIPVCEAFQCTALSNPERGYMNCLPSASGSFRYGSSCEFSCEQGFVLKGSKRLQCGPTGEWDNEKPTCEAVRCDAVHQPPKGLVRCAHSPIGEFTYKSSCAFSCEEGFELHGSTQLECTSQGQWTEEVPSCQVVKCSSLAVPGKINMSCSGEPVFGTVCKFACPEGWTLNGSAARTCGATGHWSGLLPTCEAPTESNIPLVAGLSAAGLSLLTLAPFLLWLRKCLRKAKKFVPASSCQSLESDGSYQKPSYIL
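System: HUVEC / Compound: single concentration / Signal: immunofluorescence imaging / Read-out: percent E-selectin-positive cells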
SIRT5 block – inhibitors of human sirtuin-5 desuccinylase; Purified SirT5, succinyl-peptide AMC, trypsin-coupled fluorescence; inhibition, % at 15 µM; 330,000 compounds, 1.1% hits; in the data active = inhibition above about 15%
C2C12 statin – suppression of simvastatin myotoxicity | C2C12 myotubes + simvastatin, ATP luminescence, 48 h; scaled: DMSO 0, geranylgeraniol control 100 | rescue of ATP level, % at 7.49 µM | 330,000 compounds, 0.78% hits | AID 602340;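 active = mean ATP rescue above about 67%, or every replicate alone reaching that limit, limit read from the data, passing the limit was not always enough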;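 also: myotubes were challenged with 10 µM simvastatin during compound exposure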
FN deposition inh – fibronectin deposition inhibition; AH1F fibroblasts, Alexa488-fibronectin deposition fluorescence, overnight; inhibition, % at 12.6 µM; 350,000 compounds, 0.086% hits; AID 743247;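 active = mean inhibition across replicates of 30% or more, regardless of how many single replicates reach that level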;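 also: positive control wells lacked labelled fibronectin entirely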
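Assay system: AH1F fibroblast monolayer, labelled fibronectin deposition. Amount: 10000 cells per well. Also added: labelled fibronectin 24 nM. Compound: single-point pinned compound. Incubation: cell attachment 1 h, compound and FN exposure overnight. Detection: fluorescence after three HBSS washes, excitation 485 nm, emission 525 nm. Read-out: inhibition of fibronectin deposition signal.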
rRNA inh HTS – inhibitors of bacterial rRNA selective over humanized ribosomes; E. coli WT GFP vs humanized-ribosome RFP mutants, fluorescence, 24 h; active compounds read low; DMSO median 0, no signal -100; GFP signal change (wild-type ribosome), % (no concentration beside the values); 350,000 compounds, 1.6% hits;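 active = significant combined selectivity score with lowered wild-type GFP, culture density cut under 30%, mutant RFP and density less affected; inactive = any of these conditions unmet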
FGF22 binding – shifts melting point of recombinant human FGF22. Q9HCT0. recombinant FGF22 thermal shift, SYPRO orange fluorescence; percent of sucrose octasulfate shift, DMSO zero. activity (Tm shift, normalised), % at 9.99 µM. 340,000 compounds, 1.5% hits. AID 651658;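 active = mean Tm shift, scaled 0 neutral to 100 positive control, at about 1.3% or above, every replicate too, limit read from the data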
Starred values were filed as active, the others as inactive; nt = no result given. Most compounds without a hit are left out; they make up all but 4% or so of the library.

SMILES | E-selectin induc | SIRT5 block | C2C12 statin | FN deposition inh | rRNA inh HTS | FGF22 binding
O=C(N[C@H]1CC[C@H](CCNS(=O)(=O)c2ccc(Cl)cc2)O[C@H]1CO)c1cnccn1 | 0 | 32* | -9 | nt | -10 | 0
COc1ccc(S(=O)(=O)N2CCOC23CCN(S(=O)(=O)c2ccccc2)CC3)cc1 | -1 | 27* | -14 | 0 | 5 | 0
CO[C@H]1CN(C)C(=O)c2ccc(NC(=O)c3cnccn3)cc2OC[C@H](C)N(CCc2ccccc2)C[C@H]1C | 0 | 6 | 8 | 2 | 1 | 0
Nc1c2c(nc3ccccc13)CCCC2 | 1 | -4 | 0 | -3 | nt | 0
COc1cc(/C=N\Nc2ccc([N+](=O)[O-])cc2)ccc1OCC(=O)Nc1ccc(C)c(C)c1 | nt | nt | -2 | nt | nt | nt
CCOc1cc(NC(=O)C2CC2)c(OCC)cc1NC(=O)c1ccccn1 | nt | nt | 121* | nt | nt | nt
CCCC(=O)Nc1ccc2c(c1)OC[C@H](C)N(CC1CCCC1)C[C@H](C)[C@H](OC)CN(C)C2=O | 0 | 4 | -14 | -8 | 1 | 0
Cc1ccc(CNC(=O)N[C@@H](Cc2ccccc2)C(=O)O)cc1 | nt | 17* | nt | 2 | 18 | 0
C[C@@H](NC(=O)C[C@@H]1C[C@@H]2c3cc(NC(=O)c4ccc5c(c4)OCO5)ccc3O[C@@H]2[C@H](CO)O1)c1ccccc1 | 0 | 15* | 1 | nt | 3 | 0
C[C@@H]1CN([C@@H](C)CO)C(=O)c2cc(C3=CCCC3)cnc2O[C@H]1CN(C)C(=O)Nc1ccccc1 | 0 | 0 | nt | nt | 2 | 0
Cc1cccc(-c2cc(N3CCCN(C)CC3)n3nccc3n2)c1 | 69* | -5 | 2 | -3 | 5 | 0
C[C@@H]1CN([C@@H](C)CO)C(=O)Cc2cc(NC(=O)Nc3ccc(F)cc3)ccc2O[C@H]1CN(C)C(=O)Nc1ccc(F)cc1 | 0 | -11 | -2 | nt | -2 | 0
CS/C(=N\S(=O)(=O)c1cccs1)Nc1ccc(Br)cc1F | 0 | 1 | -4 | 9 | -23 | 0
CC1=C(C(=O)N(C)C)CC(CC(=O)NCCN2CCOCC2)C(=O)N1CCCN1CCCC1=O (centres undefined) | 1 | -2 | 3 | 2 | 12 | 0
O=C(C[C@H]1CC[C@H]2[C@@H](COC[C@H](O)CN2C(=O)Nc2ccc(Cl)c(Cl)c2)O1)NCc1ccc(Cl)cc1 | 0 | 2 | -9 | -25 | -61 | 0
CCCNC(=O)N(C)C[C@@H]1Oc2cc(C3=CCCC3)ccc2S(=O)(=O)N([C@H](C)CO)C[C@@H]1C | 0 | -6 | 7 | nt | -6 | 0
C[C@H]1CN([C@@H](C)CO)S(=O)(=O)c2ccc(C#Cc3ccccc3F)cc2O[C@@H]1CN(C)CC1CCOCC1 | nt | 3 | -2 | nt | -11 | 0
COc1ccc2nc(Nc3nc(C)c(C(C)=O)s3)sc2c1 | nt | nt | 18 | -4 | nt | nt
O=C(Nc1ccccc1)OCCOc1ccc(Cl)cc1Cl | 0 | nt | -3 | 1 | -16 | 44*
COc1ccc(C(=O)N2CCCC(CCC(=O)NCc3ccc(F)c(F)c3)C2)cc1F (centres undefined) | 15 | 1 | nt | 15 | -26 | 0
COC1=CC(=Cc2c(N)n3nc(CC(=O)N4CCCCC4)sc3nc2=O)C=C(OC)C1=O | 0 | 32* | -1 | -5 | 7 | 0
CC1(C)CC(=O)C2=C(C1)c1c(ccc3ccccc13)NC2c1ccc(OCC(=O)O)cc1 (centres undefined) | nt | -43 | 3 | -8 | 1 | 0
CN1C(=O)c2cc(NS(C)(=O)=O)ccc2OC[C@H]2O[C@@H](CC(=O)O)CC[C@@H]21 | 0 | -1 | -6 | -38 | 1 | 0
CC(NS(=O)(=O)OCC(Cl)(Cl)Cl)c1ccc(Br)cc1 (centres undefined) | 0 | -1 | 7 | -5 | -23* | 43*
O=C1CN(S(=O)(=O)Cc2ccccc2)C[C@@H]2[C@H](c3ccc(C#Cc4cccc(F)c4)cc3)[C@H](CO)N12 | -1 | 17* | nt | nt | 3 | nt
SMILES | E-selectin induc | SIRT5 block | C2C12 statin | FN deposition inh | rRNA inh HTS | FGF22 binding
CC[C@@]12C(=O)N(c3ccc(C)cc3)C(=O)N1[C@H](c1ccc(OC)cc1)[C@@H]1C(=O)N(C(C)(C)C)C(=O)[C@@H]12 | nt | 20* | 0 | -2 | 2 | 0
C[C@@H]1CN([C@@H](C)CO)C(=O)c2cc(C#Cc3cccc(F)c3)cnc2O[C@@H]1CN(C)CC1CC1 | 1 | nt | 16 | nt | -4 | nt
Cc1ccc(C(=O)Cc2ccccc2)cc1 | 0 | nt | 1 | -5 | 3 | 44*
Fc1ccccc1-c1cc2ccccc2cn1 | 0 | -5 | -2 | -13 | 8 | 44*
COc1cc(CN2CC3(CCN(S(=O)(=O)c4cn(C)cn4)CC3)c3c(n(C)c4cc(OC)ccc34)[C@H]2CO)cc(OC)c1 | 0 | 9 | nt | 3 | 4 | nt
CC(C)NC(=O)N1CC2(C1)[C@H](c1ccccc1)[C@H](CO)N2C(=O)c1ccccn1 | 0 | -2 | nt | nt | 1 | 1
CC(=O)N(C)C[C@H]1Oc2ncc(C#CCC3CCCC3)cc2C(=O)N([C@@H](C)CO)C[C@H]1C | 1 | 19* | 1 | -6 | 8 | 0
O=C(C[C@@H]1C=C[C@@H](NC(=O)C2CCOCC2)[C@H](CO)O1)Nc1ccc(-c2ccccc2)cc1 | 0 | -4 | 4 | 5 | -3 | 0
O=[N+]([O-])c1ccc(N=Nc2ncc[nH]2)cc1 | 30* | -5 | 22 | 7 | 9 | 0
CCOC(=O)c1cc2c(c(-c3cccc(-c4cccc(F)c4)c3)n1)[C@H](CCO)N(S(=O)C(C)(C)C)C2 (some centres undefined) | 0 | 7 | nt | -10 | -3 | 0
CC=Cc1ccc2n(c1=O)C[C@@H]1[C@@H](CO)[C@H](C(=O)NC3CCCC3)N(Cc3ccccc3)[C@H]21 (mixture of isomers) | 0 | -3 | 15 | nt | -2 | 0
Cc1ccc(NCC(=O)N/N=C/c2cccc(Br)c2)cc1 | 0 | 16* | 5 | -9 | -23* | 0
C[C@H](CO)N1C[C@H](C)[C@@H](CN(C)C(=O)c2ccccc2)Oc2cc(C3=CCCCC3)ccc2S1(=O)=O | 0 | 3 | -63 | 5 | -4 | 0
C[C@H]1CN([C@@H](C)CO)C(=O)c2cc(NC(=O)C3CCCCC3)ccc2O[C@@H]1CN(C)C(=O)Nc1ccc(F)cc1 | -4 | -3 | 5 | nt | 2 | 0
C[C@@H]1CCCCO[C@@H](CN(C)C(=O)Nc2ccc(F)cc2)[C@H](C)CN([C@H](C)CO)C(=O)c2cc(NC(=O)c3ccncc3)ccc2O1 | 0 | 3 | nt | -4 | -1 | 1

High-throughput results from PubChem.
